Calls of active or inactive are those of the source. The calls are words filed in the database; no cut-off is given here.
Tests used:
[1] = target: Cytochrome P450 3A4 (Homo sapiens, UniProt P08684); assay: Inhibition of CYP3A4 (unknown origin); format: ADME
[2] = target: Autotaxin (Mus musculus, UniProt Q9R1E6); assay: Inhibition of autotaxin in mouse plasma assessed as reduction in LPA (18:2) production incubated for 2 hrs LC-MS-/MS analysis; format: cell-free
[3] = system: Mus musculus; assay: Anti-fibrotic activity in C57BL/6 mouse model of bleomycin-induced lung fibrosis assessed as reduction in hydroxyproline levels at 100 to 300 mg/kg, po BID for 21 days dosed 7 days after bleomycin treatment; format: functional, organism-based
Summary of the method: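 Mice given oral BID doses (30, 100 or 300 mg/kg) starting seven days after bleomycin. Killed 21 days after bleomycin; lung fibrosis scored by hydroxyproline in one group. GLPG1690 at 30 and 100 mg/kg BID as control. Medians and p-values against bleomycin + vehicle.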

[4] = Protein binding in rat plasma; format: ADME, cell-free; settings: read-out: PPB (converted)
[5] = target: T1, Cytochrome P450 1A2 (Homo sapiens, UniProt P05177); assay: Inhibition of CYP1A2 (unknown origin); format: ADME
T1 sequence (P05177 whole entry): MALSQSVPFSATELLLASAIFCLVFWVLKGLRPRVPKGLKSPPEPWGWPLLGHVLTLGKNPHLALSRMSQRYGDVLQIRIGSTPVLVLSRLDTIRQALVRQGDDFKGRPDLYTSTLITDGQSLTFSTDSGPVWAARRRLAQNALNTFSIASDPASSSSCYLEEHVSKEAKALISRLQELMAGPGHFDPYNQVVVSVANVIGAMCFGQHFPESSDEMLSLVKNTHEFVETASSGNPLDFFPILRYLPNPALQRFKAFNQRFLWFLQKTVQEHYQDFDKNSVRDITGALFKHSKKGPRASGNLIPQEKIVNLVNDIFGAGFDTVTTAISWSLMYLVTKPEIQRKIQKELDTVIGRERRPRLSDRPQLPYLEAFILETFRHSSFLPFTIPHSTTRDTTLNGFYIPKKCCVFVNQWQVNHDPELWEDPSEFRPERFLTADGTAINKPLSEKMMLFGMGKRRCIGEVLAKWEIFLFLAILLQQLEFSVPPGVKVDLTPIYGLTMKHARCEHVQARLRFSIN

[6] = Cmax in dog at 1 mg/kg, po; format: ADME, organism-based, Canis lupus familiaris; set-up: dose 1 mg/kg, route oral; settings: in vivo
[7] = Half life in mouse at 10 mg/kg, po; format: ADME, organism-based; settings: in vivo
[8] = Volume of distribution at steady state in rat at 1 mg/kg, iv; format: ADME, organism-based; settings: in vivo, read-out: Vdss
[9] = Clearance in mouse at 1 mg/kg, iv; format: ADME, organism-based; settings: in vivo
[10] = Clearance in dog at 1 mg/kg, iv; format: ADME, organism-based, Canis lupus familiaris; settings: in vivo
[11] = Cmax in mouse at 10 mg/kg, po; format: ADME, organism-based; set-up: dose 10 mg/kg, route oral; settings: in vivo
[12] = target: Autotaxin (Homo sapiens, UniProt Q13822); assay: Potency index, ratio of IC50 for GLPG1690 to IC50 for test compound for inhibition of autotaxin in human plasma assessed as reduction in LPA (18:2) production incubated for 2 hrs LC-MS-/MS analysis; format: cell-free
[13] = Cmax in rat at 5 mg/kg, po; format: ADME, organism-based; set-up: dose 5 mg/kg, route oral; settings: in vivo
[14] = system: Mus musculus; assay: Anti-fibrotic activity in C57BL/6 mouse model of bleomycin-induced lung fibrosis assessed as reduction in hydroxyproline levels at 100 to 300 mg/kg, po BID dosed until day 21 starting one day prior to bleomycin treatment; format: functional, organism-based
Summary of the method: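 Mice given oral BID doses (30, 100 or 300 mg/kg) starting one day before bleomycin. Killed 21 days after bleomycin; lung fibrosis scored by hydroxyproline in one group. GLPG1690 at 30 and 100 mg/kg BID as control. Hydroxyproline plotted per mouse; medians and p-values against bleomycin + vehicle.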

[15] = Volume of distribution at steady state in mouse at 1 mg/kg, iv; format: ADME, organism-based; settings: in vivo, read-out: Vdss
[16] = target: T2, Lysophosphatidic acid receptor 3 (Homo sapiens, UniProt Q9UBY5); assay: Inhibition of LPAR3 (unknown origin)
T2 sequence (Q9UBY5 whole entry): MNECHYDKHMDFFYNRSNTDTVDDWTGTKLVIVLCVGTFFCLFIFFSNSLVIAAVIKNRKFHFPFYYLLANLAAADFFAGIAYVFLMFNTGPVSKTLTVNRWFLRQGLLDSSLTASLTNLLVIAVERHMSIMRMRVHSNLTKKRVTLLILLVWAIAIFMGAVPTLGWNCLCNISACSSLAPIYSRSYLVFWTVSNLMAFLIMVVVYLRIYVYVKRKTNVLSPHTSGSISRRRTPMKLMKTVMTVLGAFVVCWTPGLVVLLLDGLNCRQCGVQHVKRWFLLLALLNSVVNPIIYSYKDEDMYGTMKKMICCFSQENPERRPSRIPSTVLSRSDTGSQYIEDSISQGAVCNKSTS

[17] = target: Voltage-gated inwardly rectifying potassium channel KCNH2 (Homo sapiens, UniProt Q12809); assay: Inhibition of human ERG by manual patch clamp assay
[18] = Oral bioavailability in dog at 1 mg/kg; format: ADME, organism-based, Canis lupus familiaris; settings: in vivo
[19] = Clearance in rat at 1 mg/kg, iv; format: ADME, organism-based; settings: in vivo

Sequence of Cytochrome P450 3A4 (P08684 whole entry): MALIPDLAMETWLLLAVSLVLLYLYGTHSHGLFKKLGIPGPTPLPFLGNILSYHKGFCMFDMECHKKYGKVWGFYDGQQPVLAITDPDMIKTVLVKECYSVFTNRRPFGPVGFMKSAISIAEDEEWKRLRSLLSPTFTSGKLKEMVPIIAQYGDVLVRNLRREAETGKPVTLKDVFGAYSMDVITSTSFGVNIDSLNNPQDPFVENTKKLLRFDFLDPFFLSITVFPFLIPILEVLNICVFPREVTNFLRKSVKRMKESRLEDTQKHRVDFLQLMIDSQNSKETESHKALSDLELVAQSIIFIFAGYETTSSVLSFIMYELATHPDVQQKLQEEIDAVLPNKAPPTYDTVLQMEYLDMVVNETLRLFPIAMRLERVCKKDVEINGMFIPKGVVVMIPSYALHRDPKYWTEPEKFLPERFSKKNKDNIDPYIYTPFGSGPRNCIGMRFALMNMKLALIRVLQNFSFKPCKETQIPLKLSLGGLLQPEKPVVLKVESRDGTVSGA
Sequence of Voltage-gated inwardly rectifying potassium channel KCNH2 (Q12809 whole entry): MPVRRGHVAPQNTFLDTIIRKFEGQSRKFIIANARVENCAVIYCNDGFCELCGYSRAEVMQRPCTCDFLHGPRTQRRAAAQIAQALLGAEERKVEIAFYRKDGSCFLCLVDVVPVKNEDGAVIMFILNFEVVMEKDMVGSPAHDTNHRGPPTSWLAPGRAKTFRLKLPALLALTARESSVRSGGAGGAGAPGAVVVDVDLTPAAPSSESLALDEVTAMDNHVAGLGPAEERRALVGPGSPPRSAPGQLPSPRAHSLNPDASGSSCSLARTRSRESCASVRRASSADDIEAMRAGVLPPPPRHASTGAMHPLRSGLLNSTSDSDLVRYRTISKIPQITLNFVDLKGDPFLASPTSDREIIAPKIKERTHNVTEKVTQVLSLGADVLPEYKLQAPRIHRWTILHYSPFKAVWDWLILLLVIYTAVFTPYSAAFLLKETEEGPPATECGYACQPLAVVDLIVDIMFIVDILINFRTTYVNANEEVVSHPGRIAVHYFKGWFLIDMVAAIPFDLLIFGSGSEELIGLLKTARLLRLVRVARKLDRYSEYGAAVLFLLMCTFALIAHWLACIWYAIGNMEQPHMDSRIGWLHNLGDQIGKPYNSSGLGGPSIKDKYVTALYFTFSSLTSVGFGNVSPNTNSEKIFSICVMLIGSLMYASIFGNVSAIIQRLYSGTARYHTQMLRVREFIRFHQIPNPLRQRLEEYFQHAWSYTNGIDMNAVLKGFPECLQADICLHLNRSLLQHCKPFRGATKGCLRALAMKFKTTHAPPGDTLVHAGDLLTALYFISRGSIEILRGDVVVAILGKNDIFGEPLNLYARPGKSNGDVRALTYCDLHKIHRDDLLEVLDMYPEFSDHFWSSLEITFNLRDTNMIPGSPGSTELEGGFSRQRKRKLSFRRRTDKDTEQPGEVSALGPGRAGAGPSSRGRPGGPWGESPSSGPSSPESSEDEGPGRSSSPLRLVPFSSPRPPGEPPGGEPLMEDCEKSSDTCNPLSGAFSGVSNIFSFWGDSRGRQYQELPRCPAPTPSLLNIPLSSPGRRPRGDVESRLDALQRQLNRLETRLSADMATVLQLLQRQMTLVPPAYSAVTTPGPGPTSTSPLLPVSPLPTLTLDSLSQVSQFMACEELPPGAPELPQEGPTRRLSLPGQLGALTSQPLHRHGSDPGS

## CC(C)[C@@H](NC(=O)c1cc(C(F)(F)F)ccc1F)C(=O)N1CCC2(CC1)C(=O)N(C)C(=O)N2c1ccc2[nH]ncc2c1
[1]
  IC50: > 50 µM
[2]
  IC50: 0.007 µM
[3]
  Activity: Active
[4]
  fraction unbound: 0.273
[5]
  IC50: > 50 µM
[6]
  Cmax: 374 ng/mL
[7]
  half-life: 2.5 h
[8]
  Vd: 1.98 L/kg
[9]
  clearance: 54 mL/min/kg
[10]
  clearance: 7.96 mL/min/kg
[11]
  Cmax: 744 ng/mL
[12]
  Ratio IC50: 20
[13]
  Cmax: 160 ng/mL
[14]
  Activity: Active
[15]
  Vd: 1.38 L/kg
[16]
  IC50: > 10 µM
[17]
  IC50: > 50 µM
[18]
  bioavailability: 100%
[19]
  clearance: 36 mL/min/kg

Reference: ChEMBL document CHEMBL4610127, “Novel Autotaxin Inhibitor for the Treatment of Idiopathic Pulmonary Fibrosis: A Clinical Candidate Discovered Using DNA-Encoded Chemistry” (J Med Chem, 2020)
